This note sets out measurements from ChEMBL document CHEMBL6134765, “Rapid identification of novel indolylarylsulfone derivatives as potent HIV-1 NNRTIs via miniaturized CuAAC click-chemistry-based combinatorial libraries” (RSC Med Chem, 2025).

Series [1] concerns Human immunodeficiency virus 1. In words: Antiviral activity against HIV-1 harboring F227L/V106A double mutant infected in human MT4 cells assessed as inhibition of virus induced cytotoxicity incubated for 5 days by spectrophometry based MTT assay. The series is classed as functional, organism-based. The note with it: Human immunodeficiency virus 1, MT4, 120 h. The essentials:
(§1)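 MT-4 cells (from Dr. N. Yamamoto, Yamaguchi University) infected with single-mutant (L100I, K103N, Y181C, Y188L, E138K) or double-mutant (F227L/V106A; RES056 = K103N/Y181C) HIV-1 strains. Protection against virus-induced cytotoxicity was read by the MTT method. EC50 is the concentration giving 50% protection of the cell cultures.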

Series [2] can be described thus: Selectivity index, ratio of CC50 for cytotoxicity against human MT4 cells to EC50 for antiviral activity against wild-type HIV-1 IIIB infected in human MT4 cells. The class given is toxicity, cell-based. To be noted: read-out: Ratio CC50/EC50. The essentials:
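Selectivity index is calculated as CC50 (mock-infected MT-4, MTT) divided by EC50 (HIV-1 IIIB protection of MT-4, MTT).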

For series [3], the system named is Human immunodeficiency virus 1. In words: Antiviral activity against HIV-1 harboring Y188L mutant infected in human MT4 cells assessed as inhibition of virus induced cytotoxicity incubated for 5 days by spectrophometry based MTT assay. The series is classed as functional, organism-based. The note with it: Human immunodeficiency virus 1, MT4, 120 h. The essentials:
as §1

Series [4] addresses Human immunodeficiency virus type 1 reverse transcriptase (Human immunodeficiency virus 1) (UniProt Q72547). In words: Inhibition of recombinant HIV-1 reverse transcriptase at 0.66 mM incubated for 1 hr by ELISA relative to control. The essentials:
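Each library compound was tested directly as the crude click mixture (diluted in DMSO to 2 mM per well) against HIV-1 RT at 0.66 mM, using an ELISA-based RT kit following the kit protocol. Blank controls held DMSO, TBTA, CuSO4·5H2O and sodium ascorbate. Inhibition is expressed as a percentage.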

In series [5] the test system is Human immunodeficiency virus 1. In words: Antiviral activity against HIV-1 harboring Y181C mutant infected in human MT4 cells assessed as inhibition of virus induced cytotoxicity incubated for 5 days by spectrophometry based MTT assay. The note with it: Human immunodeficiency virus 1, MT4, 120 h. The series is classed as functional, organism-based. The essentials:
as §1

Series [6] concerns Human immunodeficiency virus 2. In words: Antiviral activity against HIV-2 ROD infected in human MT4 cells incubated for 5 days by spectrophotometry based MTT assay. The class given is functional, organism-based. To be noted: Human immunodeficiency virus 2, ROD, MT4, 120 h. The essentials: (§2)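 MTT protection assay in MT-4 cells infected with HIV-1 IIIB or HIV-2 ROD. EC50 is the compound concentration giving 50% protection of the cultures against virus-induced cytotoxicity.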

Series [7] deals with Human immunodeficiency virus 1. In words: Antiviral activity against HIV-1 harboring E138K mutant infected in human MT4 cells assessed as inhibition of virus induced cytotoxicity incubated for 5 days by spectrophometry based MTT assay. The class given is functional, organism-based. The note with it: Human immunodeficiency virus 1, MT4, 120 h. The essentials: as §1
The subject of series [8] is Human immunodeficiency virus 1. In words: Antiviral activity against wild-type HIV-1 IIIB infected in human MT4 cells incubated for 5 days by spectrophometry based MTT assay. The class given is functional, organism-based. To be noted: Human immunodeficiency virus 1, IIIB, MT4, 120 h. The essentials: as §2
Series [9] concerns Human immunodeficiency virus 1. In words: Antiviral activity against HIV-1 harboring RES056 mutant infected in human MT4 cells assessed as inhibition of virus induced cytotoxicity incubated for 5 days by spectrophometry based MTT assay. The series is classed as functional, organism-based. The note with it: Human immunodeficiency virus 1, MT4, 120 h. The essentials:
as §1

Series [10] concerns Human immunodeficiency virus 1. In words: Antiviral activity against HIV-1 harboring K103N mutant infected in human MT4 cells assessed as inhibition of virus induced cytotoxicity incubated for 5 days by spectrophometry based MTT assay. The class given is functional, organism-based. To be noted: Human immunodeficiency virus 1, MT4, 120 h. The essentials: as §1
Series [11] deals with Human immunodeficiency virus 1. In words: Antiviral activity against HIV-1 harboring L100I mutant infected in human MT4 cells assessed as inhibition of virus induced cytotoxicity incubated for 5 days by spectrophometry based MTT assay. The class given is functional, organism-based. To be noted: Human immunodeficiency virus 1, MT4, 120 h. The essentials:
as §1

Series [12] in a line: Cytotoxicity against human MT4 cells assessed as reduction in cell viability incubated for 5 days by MTT assay. The class given is toxicity, cell-based. The note with it: time 5 day. The essentials:
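Mock-infected MT-4 cultures were read by MTT for cell viability. CC50 is the concentration that reduces viability by 50%.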

pEC50: −log10 of the molar value.

As to `Cc1cc(C)cc(S(=O)(=O)c2c(C(=O)NCc3cn(CC(=O)Nc4ccc(F)cc4)nn3)[nH]c3ccc(Cl)cc23)c1`, the pEC50 is 5.29 in series [1]; 4.85 in [3]; 5.97 in [5]; < 4.79 in series [6]; 6.25 in [7]; 7.06 in series [8]. Moreover, the pEC50 in series [9] is < 4.79; in series [10], 5.56; in [11] it was 6.28. Besides, in series [2], the selectivity ratio amounted to 188. Besides, in [4], the inhibition is > 85%. The CC50 at 120 h in series [12] was determined as 16200 nM.
`Cc1cc(C)cc(S(=O)(=O)c2c(C(=O)NCc3cn(CSc4ccccc4)nn3)[nH]c3ccc(Cl)cc23)c1`: the pEC50 is 6.09 in [1]; 4.80 in series [3]; 6.17 in [5]; < 3.66 in [6]; 6.74 in [7]; 7.40 in series [8]. Also, the negative-log EC50 (pEC50) is < 3.66 in series [9], 6.62 in series [10] and 6.82 in series [11]. Further, in [2], the selectivity ratio was > 5510. The inhibition in series [4] is > 85%. Also, in [12], the CC50 at 120 h is > 221000 nM.
Regarding `COC(=O)Cn1cc(CNC(=O)c2[nH]c3ccc(Cl)cc3c2S(=O)(=O)c2cc(C)cc(C)c2)nn1`, the pEC50 is 5.97 in [1]; 4.93 in [3]; 6.10 in [5]; < 5.19 in series [6]; 6.77 in series [7]; 7.35 in series [8]. Besides, the results for the pEC50 in series [9], in [10] and in [11] were < 5.19, 6.85 and 6.66, respectively. Also, the selectivity ratio in series [2] worked out at 143. Besides, the inhibition in [4] was > 85%. Also, the CC50 at 120 h in series [12] turned out to be 6460 nM.
For `CCOC(=O)Cn1cc(CNC(=O)c2[nH]c3ccc(Cl)cc3c2S(=O)(=O)c2cc(C)cc(C)c2)nn1`, the pEC50 in series [1] is 5.77; in series [3], 4.48; in series [5], 6.20; in [6] it was 3.65; in [7], 7.00; in series [8], 7.49. Also, the results for the pEC50 in series [9], in series [10] and in series [11] were 3.69, 6.47 and 6.77, respectively. In series [2], the selectivity ratio is > 7330. Further, the inhibition in [4] was > 85%. For the same molecule, the CC50 at 120 h in series [12] is > 236000 nM.
`Cc1cc(C)cc(S(=O)(=O)c2c(C(=O)NCc3cn(Cc4cccc(C#N)c4)nn3)[nH]c3ccc(Cl)cc23)c1`: the pEC50 in series [1] was 5.53; in series [3], < 4.45; in series [5], 5.96; in series [6] it was < 3.78; in series [7] it was 6.46; in series [8], 7.21. Besides, the pEC50 in series [9] was < 3.78; in series [10], 5.91; in [11] it was 6.47. Also, the selectivity ratio in series [2] is 2680. For the same molecule, the inhibition in [4] is > 85%. Further, the CC50 at 120 h in series [12] turned out to be 166000 nM.
Take `Cc1cc(C)cc(S(=O)(=O)c2c(C(=O)NCc3cn(CC(=O)Nc4ccc(Br)cc4)nn3)[nH]c3ccc(Cl)cc23)c1`: the pEC50 is 5.73 in [1]; 5.39 in series [3]; 6.27 in series [5]; < 4.80 in [6]; 6.82 in series [7]; 7.17 in [8]. The figures for the pEC50 in series [9], in series [10] and in series [11] were < 4.80, 5.82 and 6.42, respectively. For the same molecule, the selectivity ratio in [2] amounted to 231. Besides, the inhibition in series [4] was > 85%. Further, the CC50 at 120 h in series [12] came to 15800 nM.
Take `Cc1cc(C)cc(S(=O)(=O)c2c(C(=O)NCc3cn(Cc4cccc5ccccc45)nn3)[nH]c3ccc(Cl)cc23)c1`: the pEC50 was 5.70 in series [1]; 4.60 in series [3]; 6.21 in series [5]; < 3.67 in [6]; 6.62 in series [7]; 7.21 in series [8]. Moreover, the figures for the pEC50 in series [9], in [10] and in series [11] were 3.95, 6.15 and 6.52, respectively. For the same molecule, the selectivity ratio in series [2] was > 3510. Moreover, the inhibition in [4] is > 85%. The CC50 at 120 h in [12] is > 214000 nM.
